Hits are enriched below; roughly 1.8% of the tested compounds scored in any of these assays.
MC4R ag barr = MC4R agonists recruiting beta-arrestin, primary screen, cell-based, luminescence, agonist arm of biased-ligand search. Melanocortin receptor 4 (Homo sapiens), P32245. U2OS MC4R beta-arrestin complementation; percent of melanotan II response, DMSO zero. activation, % at 8.9 µM. 360,000 compounds, 0.98% hits. AID 540308, 2011;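 active = activation above a per-plate cutoff, the mean activation of sample wells on that plate plus 3 SD, cut at about 8% in these data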
NOD2 RIPK2 PPI = NOD2-RIPK2 binding disruptors in cells, primary screen, fluorescence, CHO cells, BLA complementation | CCF4 ratio | inhibition, % at 4.98 µM | 360,000 compounds, 0.38% hits; in the data active = inhibition above about 21%
MC4R antag cAMP = MC4R antagonists of cAMP signaling, primary screen, cell-based, TR-FRET, antagonist arm of biased-ligand search | Melanocortin receptor 4 (Homo sapiens), P32245 | MC4R-expressing cells, MTII-stimulated cAMP, LANCE TR-FRET | inhibition, % at 6.5 µM | 360,000 compounds, 0.48% hits;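 active = inhibition above its plate's cutoff, the mean of tested wells on that plate plus 3 SD, cut at about 29% in these data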
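System: U2OS cells stably expressing human melanocortin 4 receptor (MC4R). Reagent: Melanotan II challenge after compound preincubation. Doses: 6.5 µM. Times: 30-min compound, 1-h challenge, 1-h detection, room temperature. Measured by: TR-FRET with Eu-cAMP and labeled anti-cAMP, 671 nm. Replicates: singlicate.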
TLR9-MyD88 block = inhibitors of TLR9-MyD88 association in cells, primary screen, cell-based, CHO, BLA complementation, fluorescence. CCF4 FRET ratio. inhibition, % at 4.98 µM. 340,000 compounds, 0.21% hits. AID 504734, 2011;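 active = inhibition above the mean over all tested compounds plus 3 SD, cut at about 21% in these data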
TLR4 MyD88 comp = inhibitors of TLR4-MyD88 association in cells, primary screen, cell-based, HeLa CL3-4, BLA complementation, FRET ratio; inhibition, % at 8.4 µM; AID 861, 2007; Toll-like receptor 4 (Homo sapiens) + Myeloid differentiation primary response protein …; HeLa CL3-4 TLR4/MyD88 BLA complementation; 200,000 compounds, 0.18% hits; in the data active = inhibition above about 25%
TLR4 MyD88 cnf = TLR4-MyD88 association inhibitors, retest, confirmation, cell-based, HeLa CL3-4, BLA complementation, FRET ratio; shares compounds with TLR4 MyD88 comp; CCF4 FRET ratio; inhibition, % at 8.4 µM; 350 compounds, 50% hits;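 active = mean inhibition across three repeat runs above about 25% carried over from the earlier screen, limit read from the data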
BLA inh HeLa = beta-lactamase inhibition flagged in TLR4-MyD88 counter-screen; shares compounds with TLR4 MyD88 comp; HeLa BLA reporter, CCF4 FRET ratio; inhibition, % at 8.4 µM; 350 compounds, 63% hits;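 active = mean inhibition over three repeats above about 26% taken from the earlier screen, limit read from the data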;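 note: HeLa cells stably expressing beta-lactamase reporter as counterscreen for TLR4-MyD88 inhibitors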
TLR9-MyD88 conf = TLR9-MyD88 association inhibitors, retest, confirmation, cell-based, CHO, BLA complementation, fluorescence, triplicate | CCF4 FRET ratio | 680 compounds, 51% hits | shares compounds with TLR9-MyD88 block | inhibition, % at 4.98 µM;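 active = mean inhibition across three repeats above about 21% taken from the earlier screen, limit read from the data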;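 note: blue over green emission ratio reports constitutive TLR9 MyD88 association via BLA complementation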
BLA counter-1 = beta-lactamase reporter inhibitors in CHO cells, artefact control for TLR9-MyD88 binding inhibitor project, cell-based, fluorescence; CHO-BLA cells, CCF4 FRET ratio, BLA reporter; shares compounds with TLR9-MyD88 block; inhibition, % at 4.98 µM; AID 540251, 2011; 680 compounds, 7% hits;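 active = mean inhibition above a 50% cutoff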;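 note: counterscreen of TLR9-MyD88 hits on CMV-driven BLA in CHO-K1 cells; higher means less blue over green ratio so more BLA blockade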
TLR9 CHO tox = CHO cell viability loss – luminescence, single concentration, cytotoxicity control for TLR9-MyD88 binding inhibitor project | shares compounds with TLR9-MyD88 block | TLR9-MyD88 CHO cells cytotoxicity | inhibition, % at 4.98 µM | 680 compounds, 39% hits | AID 588336, 2011; in the data active = inhibition above about 11%
U2OS cAMP counter = nonselective cAMP signaling inhibitors, parental cells, counter-screen for MC4R biased antagonist project, cell-based, TR-FRET, U2OS, forskolin, triplicate; shares compounds with MC4R antag cAMP; LANCE TR-FRET; inhibition, % at 6.5 µM; 1,600 compounds, 26% hits; AID 602193, 2012;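 active = mean inhibition over triplicates above the low-control well mean plus 3 SD, set per campaign, cut at about 13% in these data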;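 note: signal is single emission at 671 nm which falls as cellular cAMP rises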
MC4R cAMP antag = MC4R cAMP antagonists, retest, confirmation, cell-based, TR-FRET. MC4R-expressing cells, MTII-stimulated cAMP. shares compounds with MC4R antag cAMP. inhibition, % at 6.5 µM. 1,600 compounds, 27% hits; in the data active = inhibition above about 29%
MC4R barr ag = MC4R beta-arrestin agonists, retest, confirmation, cell-based, luminescence, U2OS | AID 602192, 2012 | shares compounds with MC4R ag barr | U2OS MC4R beta-arrestin recruitment; scaled DMSO 0%, Melanotan II 100% | 2,400 compounds, 31% hits | activation, % at 8.9 µM;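 active = mean activation across replicates above the hit cutoff set in the earlier primary screen, cut at about 8% in these data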
MOR-DOR barr ag = agonists of MOR-DOR heterodimerization, counter-screen for MC4R biased agonist project, cell-based, luminescence. shares compounds with MC4R ag barr. U2OS PathHunter beta-arrestin, beta-gal luminescence; percent of deltorphin B response, DMSO zero. activation, % at 9.2 µM. 2,400 compounds, 5.8% hits. AID 602194, 2012;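 active = mean activation across replicates exceeds the hit threshold derived in the earlier primary screen, cut at about 18% in these data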
NOD2 RIPK2 conf = NOD2-RIPK2 binding disruptors, retest, confirmation, fluorescence, CHO cells, BLA complementation, triplicate; shares compounds with NOD2 RIPK2 PPI; inhibition, % at 4.98 µM; 1,200 compounds, 70% hits; CCF4 FRET;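 active = mean inhibition across replicates above a set limit taken from the earlier primary screen, cut at about 21% in these data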
BLA counter-2 = NOD2-RIPK2 counterscreen BLA reporter activity; 1,200 compounds, 57% hits; shares compounds with NOD2 RIPK2 PPI; inhibition, % at 4.98 µM; CHO BLA reporter, CCF4 FRET ratio;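 active = mean inhibition above the low-control mean inhibition plus three low-control SD, cut at about 11% in these data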
Each line names hits and unclear results; the compound was inactive in the other large screens (follow-up assays come after a bar, where shown).

CC(=O)c1sc2nc(-c3ccc(C)cc3)c3c(c2c1N)CCCC3	NOD2 RIPK2 PPI 35.6, TLR9-MyD88 block 51.1, TLR4 MyD88 comp 25.6 | TLR4 MyD88 cnf 31.7 | BLA inh HeLa 61.0 | TLR9-MyD88 conf 41.3 | BLA counter-1 inactive | TLR9 CHO tox inactive | NOD2 RIPK2 conf 56.5 | BLA counter-2 67.8
CN(Cc1ccccc1)C(=C(Cl)Cl)C(=C1NCCN1)[N+](=O)[O-]	none
CCn1c(CC(=O)Nc2ccc(F)cc2)nnc1SCC(=O)NC1CCCC1	none (no result: TLR4 MyD88 comp)
O=C1c2cccc3c(O)ccc(c23)C(=O)N1Cc1ccccc1	NOD2 RIPK2 PPI 41.6, TLR9-MyD88 block 26.1, TLR4 MyD88 comp 32.4 | TLR4 MyD88 cnf inactive | BLA inh HeLa 33.9 | NOD2 RIPK2 conf 46.4 | BLA counter-2 56.0
Cc1noc(C)c1COC(=O)c1cnc(Cl)c(Cl)c1	MC4R antag cAMP 29.6, TLR4 MyD88 comp 25.8 | TLR4 MyD88 cnf inactive | BLA inh HeLa inactive | U2OS cAMP counter inactive | MC4R cAMP antag 32.7
Cc1ccc(C)c(OCCC(=O)OCC(=O)NCc2ccccc2)c1	none (no result: TLR4 MyD88 comp)
COc1ccc(OC)c(-c2cc(C(=O)Nc3c(C)nn(Cc4ccccc4)c3C)no2)c1	none
CN(C)CCCn1c(N)c(C#N)c2nc3ccccc3nc21	none (no result: TLR9-MyD88 block, TLR4 MyD88 comp)
Nc1ccc(/C=C/C(=O)c2cccs2)cc1	NOD2 RIPK2 PPI 30.0, TLR9-MyD88 block 22.6, TLR4 MyD88 comp 25.2 | TLR4 MyD88 cnf inactive | BLA inh HeLa 36.6 | TLR9-MyD88 conf inactive | BLA counter-1 inactive | TLR9 CHO tox inactive | NOD2 RIPK2 conf 40.1 | BLA counter-2 34.3
Cc1ccc(-c2cc(-c3ccccc3)c3c(N)c(S(C)(=O)=O)sc3n2)cc1	NOD2 RIPK2 PPI 35.3, TLR9-MyD88 block 45.9, TLR4 MyD88 comp 28.0 | TLR4 MyD88 cnf 30.6 | BLA inh HeLa 50.4 | NOD2 RIPK2 conf 62.0 | BLA counter-2 70.8
Cc1ccc(-n2c(Cl)c(Cl)nc(Cl)c2=O)cc1	NOD2 RIPK2 PPI 83.8, MC4R antag cAMP 45.9, TLR9-MyD88 block 48.1, TLR4 MyD88 comp 27.1 | TLR4 MyD88 cnf inactive | BLA inh HeLa inactive | TLR9-MyD88 conf 49.2 | BLA counter-1 inactive | TLR9 CHO tox 98.8 | U2OS cAMP counter 57.2 | MC4R cAMP antag 54.9
O=C1CC2(CCN(C(=O)C3CC(=O)N(c4ccc(F)cc4)C3)CC2)Oc2ccccc21 (centres undefined)	none (no result: TLR4 MyD88 comp)
Cc1nn(-c2ccc(Cl)cc2)c(=O)c2ccccc12	none
CCOc1ccc(NC(=O)NC(=O)N(C(C)C)S(C)(=O)=O)cc1	none
O=C(O)/C(=C\c1ccc(-c2ccccc2[N+](=O)[O-])o1)c1ccccc1	none (no result: TLR4 MyD88 comp)
N#Cc1sc2nc(-c3cccs3)cc(-c3ccc(F)cc3)c2c1N	MC4R ag barr 34.5, TLR9-MyD88 block 26.1, TLR4 MyD88 comp 26.2 | TLR4 MyD88 cnf 38.9 | BLA inh HeLa 62.5 | MC4R barr ag 19.1 | MOR-DOR barr ag inactive
Clc1ncnc2c1oc1ccccc12	MC4R antag cAMP 39.0, TLR4 MyD88 comp 33.1 | TLR4 MyD88 cnf 37.1 | BLA inh HeLa inactive | U2OS cAMP counter inactive | MC4R cAMP antag inactive
CCCNC(=O)COC(=O)c1ccccc1C(=O)c1ccc(Cl)c([N+](=O)[O-])c1	NOD2 RIPK2 PPI 38.3, TLR4 MyD88 comp 26.0 | TLR4 MyD88 cnf inactive | BLA inh HeLa inactive | NOD2 RIPK2 conf 62.0 | BLA counter-2 11.2
Cc1cccc(NC(=O)COc2ccc(-c3nn(C)c(=O)c4ccccc34)cc2)c1	none (no result: TLR4 MyD88 comp)
Cc1cc(C)c2c(N)c(S(=O)(=O)Cc3ccccc3)sc2n1	none
CCc1ccc2c(c1)C1(NN=C(c3cccc4ccccc34)S1)C(=O)N2 (centres undefined)	NOD2 RIPK2 PPI 29.9, TLR9-MyD88 block 26.5, TLR4 MyD88 comp 31.4 | TLR4 MyD88 cnf inactive | BLA inh HeLa 28.5 | NOD2 RIPK2 conf inactive | BLA counter-2 inactive

From PubChem BioAssay
